High-throughput results deposited in PubChem by Broad Institute.
Rows were chosen to be rich in hits. Some 3.5% of all compounds tested hit in one or more screens of this group.
MITF TRPM1 HTS = activators of MITF-driven TRPM1 promoter reporter, primary screen, cell-based, SK-MEL-5, luciferase, single point. activation, % at 12.5 µM. 300,000 compounds, 0.75% hits. AID 588334, 2011. SK-MEL-5 TRPM1-promoter luciferase, 24 h; % of positive control, neutral wells = 0;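 active = mean activation of at least 80% with every replicate also reaching 80%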;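 note: 0% = neutral control wells and 100% = parthenolide positive control wells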
Cneo AK release = Cryptococcus neoformans cell lysis inducers, primary screen, AK release luminescence, single concentration. 360,000 compounds, 0.2% hits. C. neoformans lysis, adenylate kinase release luminescence, 4 h; normalised: neutral wells 0, clomiphene wells 100. lysis activity, % at 15 µM;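 active = mean lysis activity across replicates of at least 80%, whatever share of replicates individually reach that level; inactive = mean lysis activity below 80%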
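Material: C. neoformans cells | Amount: Yeast cell density of 5 × 10^6 cells/mL | Medium: Fresh YPD growth medium | Dosing: Single dose | Times: Static 4 h at 37 °C with compound, 1 h detection | Detection: AK luminescence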
Env fusion inh = inhibitors of HIV-1 Env-driven cell-cell fusion, primary screen, HeLa-JRFL effector, CEM21 target cells, luciferase | 360,000 compounds, 1.1% hits | inhibition, % at 12.3 µM;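 active = mean replicate inhibition score of at least 50 and every replicate individually at or above 50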;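 note: 0% = plate neutral controls and 100% = maraviroc near 300 nM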
esBAF inh = Bmi1 luciferase reporter increase in mESCs, primary screen, esBAF inhibitor project, mouse ES cells, Bmi1 luciferase knock-in, single point; 350,000 compounds, 2% hits; 24 h; 100% = twice the neutral-well signal; reporter increase, % at 12.5 µM; in the data active = activation above about 40%;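 note: 0% = median of the plate's neutral control wells and 100% = double that signal; a rise in the Bmi1 reporter signal indicates esBAF inhibition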
Wnt act = Wnt/beta-catenin pathway activators, primary screen, cell-based, plate reader, single point; AID 743398, 2014; 300,000 compounds, 1.2% hits; Wnt/beta-catenin reporter cell assay, activator; activation, % at 9.35 µM; in the data active = activation above about 30%, passing the limit was not always enough;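 note: 0% = neutral control wells and 100% = positive control wells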
ERAP1 inh = human ERAP1 aminopeptidase inhibitors, primary screen, biochemical, single point, plate reader; Endoplasmic reticulum aminopeptidase 1 (Homo sapiens), Q9NZ08; 340,000 compounds, 0.15% hits; recombinant ERAP1, Leu-AMC fluorescence, 60 min; inhibition, % at 10.7 µM;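 active = mean replicate inhibition of at least 30%, or all replicates individually reaching that 30% level; inactive = mean below 30% and not every replicate reaching it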;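 note: 0% = neutral control wells and 100% = L-leucinethiol positive control wells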
Active calls of the source: *; [ ] = remark or other dose.

Results for Cc1ccccc1OCC(O)Cn1nnc2ccccc21 (stereo unspecified) ?
MITF TRPM1 HTS: 79; Cneo AK release: -2; esBAF inh: 65*

How did COc1ccc(S(=O)(=O)N[C@H]2C=C[C@@H](CC(=O)NCCc3ccncc3)O[C@@H]2CO)cc1 do in these assays?
Cneo AK release: 0; esBAF inh: 1

How did O=C(C[C@H]1CC[C@H]2[C@@H](COC[C@@H](O)CN2C(=O)c2ccccc2)O1)NCc1cccc(F)c1 do in these assays?
Cneo AK release: -2; esBAF inh: -3; ERAP1 inh: -2

Results for Cc1noc(C)c1NC(=O)N(C)C[C@H]1Oc2c(NS(=O)(=O)c3cccs3)cccc2C(=O)N([C@@H](C)CO)C[C@H]1C ?
Cneo AK release: -2; esBAF inh: 3; ERAP1 inh: -1

What do the screens show for `NC(=O)c1ccc(NC(=O)c2ccc(COc3ccccc3Br)cc2)cc1`?
MITF TRPM1 HTS: 28; Cneo AK release: 0; Env fusion inh: -26; esBAF inh: 5; Wnt act: 3; ERAP1 inh: -2

Results for CC(C)NC(=O)N(C)C[C@H]1Oc2c(NS(=O)(=O)c3ccc(Cl)cc3)cccc2C(=O)N([C@@H](C)CO)C[C@@H]1C ?
Cneo AK release: 105*; Env fusion inh: 20[16.7 µM]; esBAF inh: 0; ERAP1 inh: 5

How did Cc1ccc(S(=O)(=O)N(C)C[C@H]2Oc3c(NS(=O)(=O)c4cccs4)cccc3C(=O)N([C@@H](C)CO)C[C@H]2C)cc1 do in these assays?
Cneo AK release: -11; Env fusion inh: -63[16.7 µM]; esBAF inh: 11; ERAP1 inh: 3

How did CCC(=O)Nc1ccc2c(c1)C(=O)N(C)[C@H]1CC[C@@H](CC(=O)O)O[C@H]1CO2 do in these assays?
Cneo AK release: -2; esBAF inh: 2; ERAP1 inh: -2

Results for C[C@@H]1CCCCO[C@@H](CN(C)CC2CCCCC2)[C@H](C)CN([C@H](C)CO)C(=O)c2cc(NC(=O)Nc3ccc(F)cc3)ccc2O1 ?
Cneo AK release: 50; Env fusion inh: 75*[16.7 µM]; esBAF inh: -4; ERAP1 inh: -1

What do the screens show for `CC(=O)Nc1ccccc1OCC(=O)c1ccc2c(c1)OCO2`?
Cneo AK release: -4; Env fusion inh: -93; esBAF inh: inconclusive; Wnt act: 37*

Results for COc1ccccc1-c1ccc(SCc2ccccc2F)nn1 ?
MITF TRPM1 HTS: 25; Env fusion inh: -34; Wnt act: -3; ERAP1 inh: 6

What do the screens show for `Clc1cccc(Cc2c(-c3ccco3)nc3c4ccccc4ccn23)c1`?
Env fusion inh: 7; Wnt act: -25; ERAP1 inh: 0

Results for Cc1ccc(-c2nc3ccc(Br)cn3c2Cc2cccc(Cl)c2)cc1 ?
Cneo AK release: 1; Env fusion inh: -37; esBAF inh: 43*; Wnt act: 12; ERAP1 inh: 3

Results for O=C(c1ccc(-c2ccccc2Cl)o1)N1CCCCCCC1 ?
MITF TRPM1 HTS: inconclusive; Cneo AK release: -13; Env fusion inh: -51; esBAF inh: 54*; Wnt act: 40*; ERAP1 inh: 2

What do the screens show for `Fc1ccc(-n2nnc(-c3ccnc4ccccc34)n2)cc1`?
Cneo AK release: -25; Env fusion inh: -271; esBAF inh: 61*; Wnt act: inconclusive; ERAP1 inh: -4

How did CCC(=O)c1ccc(OCC(O)Cn2nnc3ccccc32)cc1 (stereo unspecified) do in these assays?
MITF TRPM1 HTS: 24; Env fusion inh: -5; Wnt act: 3; ERAP1 inh: -6

How did CCCC(=O)Nc1ccc(C#Cc2ccccc2)cc1 do in these assays?
MITF TRPM1 HTS: 96*; Cneo AK release: 0; Env fusion inh: -49; esBAF inh: 54*; Wnt act: 38*

Results for Cc1onc(-c2ccccc2)c1C(=O)Nc1ccc(Br)cc1Cl ?
MITF TRPM1 HTS: 16; Cneo AK release: -1; Env fusion inh: 86*; Wnt act: 0; ERAP1 inh: 0
